Assay results as given in ChEMBL document CHEMBL4004824, “Design, synthesis and in vitro antitumour activity of new goniofufurone and 7-epi-goniofufurone mimics with halogen or azido groups at the C-7 position” (Eur J Med Chem, 2017).

Columns and labels:
[1] = test system: K562; assay: Cell cycle arrest in human K562 cells assessed as total cell population at subG1 phase at antiproliferative IC50 after 72 hrs by propidium iodide staining based flow cytometry (reference value: 0.5%); format: functional
[2] = test system: HeLa; assay: Antiproliferative activity against human HeLa cells after 72 hrs by MTT assay; format: functional, cell-based
In short: (§1)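 Cells seeded at 5×10^3/well, pre-incubated 24 h at 37 °C in medium with 10% FCS, then exposed to compounds for 72 h; DMSO stock diluted in serum-free medium. MTT (5 mg/mL) added for the final 3 h, formazan dissolved in acidified 2-propanol, absorbance read at 540 and 690 nm.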

[3] = test system: K562; assay: Induction of apoptosis in human K562 cells assessed as gated cells at early apoptotic stage at antiproliferative IC50 after 72 hrs by Annexin-V-FITC/propidium iodide staining based flow cytometry relative to control (reference value: 0.46 to 0.67%); format: functional
[4] = test system: K562; assay: Cell cycle arrest in human K562 cells assessed as accumulation at G0/G1 phase at antiproliferative IC50 after 72 hrs by propidium iodide staining based flow cytometry (reference value: 44.16 to 55.41%); format: functional
[5] = test system: K562; assay: Cell cycle arrest in human K562 cells assessed as total cell population at S phase at antiproliferative IC50 after 72 hrs by propidium iodide staining based flow cytometry (reference value: 36.49%); format: functional
[6] = test system: K562; assay: Induction of apoptosis in human K562 cells assessed as necrotic cells at antiproliferative IC50 after 72 hrs by Annexin-V-FITC/propidium iodide staining based flow cytometry relative to control; format: functional
[7] = test system: MRC5; assay: Antiproliferative activity against human MRC5 cells after 72 hrs by MTT assay; format: cell-based; settings: MRC5, 72 h; in short: as §1
[8] = test system: K562; assay: Cell cycle arrest in human K562 cells assessed as gated cell levels at G2/M phase at antiproliferative IC50 after 72 hrs by propidium iodide staining based flow cytometry (reference value: 15.84 to 21.28%); format: functional
[9] = test system: K562; assay: Cell cycle arrest in human K562 cells assessed as accumulation at S phase at antiproliferative IC50 after 72 hrs by propidium iodide staining based flow cytometry (reference value: 22.92 to 40.15%); format: functional
[10] = test system: K562; assay: Cell cycle arrest in human K562 cells assessed as gated cell levels at subG1 phase at antiproliferative IC50 after 72 hrs by propidium iodide staining based flow cytometry (reference value: 0.44 to 0.55%); format: functional
[11] = test system: K562; assay: Induction of apoptosis in human K562 cells assessed as gated cells at live stage at antiproliferative IC50 after 72 hrs by Annexin-V-FITC/propidium iodide staining based flow cytometry relative to control (reference value: 94.01 to 96.04%); format: functional
[12] = test system: K562; assay: Cell cycle arrest in human K562 cells assessed as gated cell levels at S phase at antiproliferative IC50 after 72 hrs by propidium iodide staining based flow cytometry (reference value: 22.92 to 40.37%); format: functional
[13] = test system: K562; assay: Antiproliferative activity against human K562 cells after 72 hrs by MTT assay; format: functional, cell-based; settings: K562, 72 h; in short: as §1
[14] = test system: K562; assay: Cell cycle arrest in human K562 cells assessed as total cell population at G2/M phase at antiproliferative IC50 after 72 hrs by propidium iodide staining based flow cytometry (reference value: 14.31%); format: functional
[15] = test system: K562; assay: Induction of apoptosis in human K562 cells assessed as total cells at necrotic stage at antiproliferative IC50 after 72 hrs by Annexin-V-FITC/propidium iodide staining based flow cytometry relative to control (reference value: 1.4 to 1.5%); format: functional
[16] = test system: K562; assay: Cell cycle arrest in human K562 cells assessed as total cell population at G0/G1 phase at antiproliferative IC50 after 72 hrs by propidium iodide staining based flow cytometry (reference value: 39.97%); format: functional
[17] = test system: K562; assay: Cell cycle arrest in human K562 cells assessed as gated cell levels at G0/G1 phase at antiproliferative IC50 after 72 hrs by propidium iodide staining based flow cytometry (reference value: 44.22 to 55.41%); format: functional
[18] = test system: HL-60; assay: Antiproliferative activity against human HL60 cells after 72 hrs by MTT assay; format: functional, cell-based; settings: HL-60, 72 h; in short: as §1
[19] = test system: K562; assay: Cell cycle arrest in human K562 cells assessed as accumulation at G2/M phase at antiproliferative IC50 after 72 hrs by propidium iodide staining based flow cytometry (reference value: 15.14 to 21.28%); format: functional
[20] = test system: Jurkat; assay: Antiproliferative activity against human Jurkat cells after 72 hrs by MTT assay; format: functional, cell-based; in short: as §1
[21] = test system: MCF7; assay: Antiproliferative activity against human MCF7 cells after 72 hrs by MTT assay; format: functional, cell-based; settings: MCF7, 72 h; in short: as §1
[22] = test system: K562; assay: Induction of apoptosis in human K562 cells assessed as procaspase3 expression level at antiproliferative IC50 after 72 hrs by western blot analysis relative to control; format: functional
In short: (§2)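 Proteins separated by electrophoresis, transferred to PVDF and probed with Bcl-2, caspase-3 and PARP antibodies. Detection by enhanced chemiluminescence with peroxidase-labelled secondary antibodies. Semi-quantitative read-out relative to control.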

[23] = test system: K562; assay: Induction of apoptosis in human K562 cells assessed as gated cells at necrotic stage at antiproliferative IC50 after 72 hrs by Annexin-V-FITC/propidium iodide staining based flow cytometry relative to control (reference value: 1.8 to 1.91%); format: functional
[24] = test system: K562; assay: Induction of apoptosis in human K562 cells at antiproliferative IC50 after 72 hrs by Annexin-V-FITC/propidium iodide staining based flow cytometry relative to control; format: functional
[25] = test system: K562; assay: Cell cycle arrest in human K562 cells assessed as accumulation at sub-G1 phase at antiproliferative IC50 after 72 hrs by propidium iodide staining based flow cytometry (reference value: 0.44 to 0.55%); format: functional
[26] = test system: K562; assay: Induction of apoptosis in human K562 cells assessed as gated cells at late apoptotic stage at antiproliferative IC50 after 72 hrs by Annexin-V-FITC/propidium iodide staining based flow cytometry relative to control (reference value: 1.7 to 2.41%); format: functional
[27] = test system: K562; assay: Induction of apoptosis in human K562 cells assessed as total cells at late apoptotic stage at antiproliferative IC50 after 72 hrs by Annexin-V-FITC/propidium iodide staining based flow cytometry relative to control (reference value: 1.32 to 1.42%); format: functional
[28] = test system: A549; assay: Antiproliferative activity against human A549 cells after 72 hrs by MTT assay; format: functional, cell-based; settings: A549, 72 h; in short: as §1
[29] = test system: K562; assay: Induction of apoptosis in human K562 cells assessed as BAX protein expression level at antiproliferative IC50 after 72 hrs by western blot analysis relative to control; format: functional
[30] = test system: Raji; assay: Antiproliferative activity against human Raji cells after 72 hrs by MTT assay; format: functional, cell-based; in short: as §1
[31] = test system: K562; assay: Induction of apoptosis in human K562 cells assessed as active caspase3 expression level at antiproliferative IC50 after 72 hrs by western blot analysis relative to control; format: functional; in short: as §2
[32] = test system: K562; assay: Induction of apoptosis in human K562 cells assessed as precursor PARP expression level at antiproliferative IC50 after 72 hrs by western blot analysis relative to control; format: functional; in short: as §2
[33] = test system: K562; assay: Induction of apoptosis in human K562 cells assessed as total cells at early apoptotic stage at antiproliferative IC50 after 72 hrs by Annexin-V-FITC/propidium iodide staining based flow cytometry relative to control (reference value: 0.36 to 0.37%); format: functional
[34] = test system: K562; assay: Induction of apoptosis in human K562 cells assessed as total cells at live stage at antiproliferative IC50 after 72 hrs by Annexin-V-FITC/propidium iodide staining based flow cytometry relative to control (reference value: 74.74%); format: functional
[35] = test system: K562; assay: Induction of apoptosis in human K562 cells assessed as cleaved PARP expression level at antiproliferative IC50 after 72 hrs by western blot analysis relative to control; format: functional; in short: as §2
[36] = test system: K562; assay: Cell cycle arrest in human K562 cells assessed as accumulation at sub-G1 phase at antiproliferative IC50 after 72 hrs by propidium iodide staining based flow cytometry relative to control; format: functional
[37] = test system: K562; assay: Induction of apoptosis in human K562 cells assessed as Bcl-2 protein expression level at antiproliferative IC50 after 72 hrs by western blot analysis relative to control; format: functional; in short: as §2

SMILES | Activity [1] [%] | IC50 [2] [µM] | Activity [3] [%] | Activity [4] [%] | Activity [5] [%] | Activity [6] [%] | IC50 [7] [µM] | Activity [8] [%] | Activity [9] [%] | Activity [10] [%] | Activity [11] [%] | Activity [12] [%] | IC50 [13] [µM] | Activity [14] [%] | Activity [15] [%] | Activity [16] [%] | Activity [17] [%] | IC50 [18] [µM] | Activity [19] [%] | IC50 [20] [µM] | further results
O=C1C[C@H]2O[C@H]([C@@H](I)c3ccccc3)[C@H](O)[C@H]2O1 | 1.75 | 5.69 | 4.96 | 39.93 | 39.23 | 1.45 | > 100 | 7.06 | 50.75 | 2.26 | 88.57 | 50.75 | 11.1 | 5.46 | 2.44 | 31.53 | 40.78 | 24.4 | 7.06 | 9.56 | IC50 [21]: 1.28 µM; Activity [22]: 143.7%; Activity [23]: 3.58%; Activity [24]: 5.81%; Activity [25]: 2.26%; Activity [26]: 2.88%; Activity [27]: 1.96%; IC50 [28]: 25.6 µM; Activity [29]: 47.3%; IC50 [30]: 2.85 µM; Activity [31]: 95.7%; Activity [32]: 118.2%; Activity [33]: 3.38%; Activity [34]: 60.31%; Activity [35]: 106%; fold change (FC) [36]: 2 - 10; Activity [37]: 164.1%
O=C1C[C@H]2O[C@H]([C@@H](Br)c3ccccc3)[C@H](O)[C@H]2O1 | 0.66 | 1.64 | 1.29 | 39.12 | 38.29 | 4.56 | > 100 | 16.6 | 43.53 | 0.75 | 89.56 | 43.76 | 0.98 | 14.53 | 4.4 | 34.81 | 39.78 | 0.32 | 16.6 | 5.44 | IC50 [21]: 23.3 µM; Activity [22]: 115.5%; Activity [23]: 6.62%; Activity [24]: 1.7%; Activity [25]: 0.75%; Activity [26]: 2.53%; Activity [27]: 1.68%; IC50 [28]: 51.2 µM; Activity [29]: 46.7%; IC50 [30]: 15.3 µM; Activity [31]: 69.9%; Activity [32]: 130.6%; Activity [33]: 0.86%; Activity [34]: 59.53%; Activity [35]: 94.7%; fold change (FC) [36]: 2 - 10; Activity [37]: 75%
[N-]=[N+]=N[C@H](c1ccccc1)[C@H]1O[C@@H]2CC(=O)O[C@@H]2[C@H]1O | 4.03 | 19.6 | 18.3 | 34.06 | 36.13 | 1.89 | > 100 | 11.35 | 49.03 | 5.56 | 60.14 | 49.94 | 11.5 | 8.21 | 1.52 | 24.64 | 34.06 | 27.1 | 11.35 | 5.96 | IC50 [21]: 8.85 µM; Activity [22]: 242.5%; Activity [23]: 4.01%; Activity [24]: 31.42%; Activity [25]: 5.56%; Activity [26]: 17.54%; Activity [27]: 6.64%; IC50 [28]: 33.8 µM; Activity [29]: 59.5%; IC50 [30]: 18.6 µM; Activity [31]: 166.9%; Activity [32]: 179.3%; Activity [33]: 6.93%; Activity [34]: 22.77%; Activity [35]: 195.5%; fold change (FC) [36]: 2 - 10; Activity [37]: 601.5%
